The source made the active and inactive calls. The calls are words filed in the database; no cut-off is given here.
Legend:
[1] = Antioxidant activity assessed as DPPH free radical scavenging activity incubated for 30 mins; format: physicochemical
Outline: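 DPPH in HPLC-grade solvent mixed with compound in DMSO at 7 concentrations, or with DMSO alone as control. Kept in the dark at rt for 30 min, then A515 read against a blank. % DPPH remaining = A_sample/A_control × 100, plotted against concentration; EC50 taken from the straight line. Triplicate.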

[2] = Antioxidant activity assessed as H2O2 scavenging activity at 100 uM incubated for 20 mins by phenol red based assay; format: physicochemical
Outline: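 Compound at 100 µM final, or DMSO control, in 0.1 M phosphate buffer pH 7.4 with H2O2 and 0.1 M NaCl, incubated in the dark at 37 °C for 20 min. Phenol red (0.2 mg/mL) and horseradish peroxidase (0.1 mg/mL) added, 15 min at 37 °C. NaOH added, 10 min at rt, A610 read. % reduction = (A_control − A_sample)/A_control × 100.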

[3] = Antioxidant activity assessed as inhibition of the lipid peroxidation at 0.74 mM incubated for 24 hrs by ferric thiocyanate method; format: physicochemical; conditions: 740 µM
Outline: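 Ferric thiocyanate method at 0.74 mM. 10.0 mM DMSO stock combined with methanolic linoleic acid in 0.2 M phosphate buffer pH 7.0. AAPH added, then 24 h at 50 °C in the dark; DMSO served as control. An aliquot was diluted in H2O–DMSO with NH4SCN and FeCl2 in HCl. After 3 min at rt, A546 read. % inhibition relative to control.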

[4] = Potency index, ratio of IC50 for hydroxytyrosol to IC50 for test compound for antioxidant activity assessed as DPPH free radical scavenging activity incubated for 30 mins
[5] = Inhibition of baker's yeast alpha-glucosidase using p-nitrophenyl-alpha-D-glucopyranoside substrate assessed as reduction in p-nitrophenolate formation at 500 uM; conditions: Saccharomyces bayanus
Outline: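 α-Glucosidase in 0.1 M phosphate buffer pH 6.8 with p-nitrophenyl-α-D-glucopyranoside at K_M (250 µM; K_M 0.25 mM). Inhibitor at 500 µM final or DMSO, DMSO 5% v/v.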

[6] = Inhibition of baker's yeast alpha-glucosidase using p-nitrophenyl-alpha-D-glucopyranoside substrate assessed as inhibition constant for enzyme-compound binding by measuring reduction in p-nitrophenolate formation; parameters: species or system Saccharomyces cerevisiae
Outline: (§1)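 Same α-glucosidase conditions: pH 6.8 phosphate buffer, 25 °C, A400 for p-nitrophenolate, 5% DMSO. Done for inhibitors exceeding 50% inhibition at 500 µM. Rates measured at 5 substrate concentrations from 0.25 to 4.0 K_m, each at a fixed inhibitor concentration, using 2–3 inhibitor concentrations. Lineweaver–Burk double reciprocal plots gave the inhibition mode and constants K_ia (E) and K_ib (ES).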

[7] = Inhibition of baker's yeast alpha-glucosidase using p-nitrophenyl-alpha-D-glucopyranoside substrate assessed as inhibition constant for enzyme-substrate-compound binding by measuring reduction in p-nitrophenolate formation; outline: as §1
[8] = Mixed inhibition of baker's yeast alpha-glucosidase using p-nitrophenyl-alpha-D-glucopyranoside substrate assessed as reduction in p-nitrophenolate formation by Lineweaver-Burk plot; conditions: Saccharomyces bayanus; outline: as §1
A549 = experiment: Antiproliferative activity against human A549 cells after 48 hrs by sulforhodamine B assay; format: functional; conditions: A549, 48 h
Outline: (§2)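 Exponentially growing cells trypsinized into penicillin/streptomycin medium, >97% viable by trypan blue. Seeded per well: 10,000 (A549, HBL-100, HeLa, SW1573), 15,000 (T-47D), 20,000 (WiDr). Treatment began day 1, DMSO stocks 40 mM, 0.25% DMSO as control, triplicate, 48 h. Cells fixed with cold TCA 60 min at 4 °C, SRB stained, OD492 read, medium background subtracted.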

[9] = Antiproliferative activity against human HBL100 cells after 48 hrs by sulforhodamine B assay; format: functional; conditions: HBL-100, 48 h; outline: as §2
SW1573 = experiment: Antiproliferative activity against human SW1573 cells after 48 hrs by sulforhodamine B assay; format: functional; conditions: SW1573, 48 h; outline: as §2
HeLa = experiment: Antiproliferative activity against human HeLa cells after 48 hrs by sulforhodamine B assay; format: functional; outline: as §2
T47D = experiment: Antiproliferative activity against human T47D cells after 48 hrs by sulforhodamine B assay; format: functional; outline: as §2
WiDr = experiment: Antiproliferative activity against human WiDr cells after 48 hrs by sulforhodamine B assay; format: functional; outline: as §2
[10] = Pro-oxidant activity assessed as hydroxyl radical generation through deoxyribose degradation by measuring change in absorbance at 0.83 mM by TBARS based spectrophotometry; format: ADME; conditions: 830 µM
Outline: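 Modified Halliwell deoxyribose assay with the compound at the stated concentration in 0.1 M phosphate buffer pH 7.4, with 2-deoxyribose, H2O2, and FeCl3 premixed with EDTA. Heated 1 h at 37 °C, then TBA in NaOH and trichloroacetic acid added and heated 15 min at 100 °C. Cooled, A532 read; DMSO as control. Repeated without deoxyribose to account for TBARS interference.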

Saccharomyces bayanus [11] = experiment: Non-competitive inhibition of baker's yeast alpha-glucosidase using p-nitrophenyl-alpha-D-glucopyranoside substrate assessed as reduction in p-nitrophenolate formation by Lineweaver-Burk plot; outline: as §1
Saccharomyces bayanus [12] = experiment: Potency index, ratio of Ki for acarbose to Ki for compound against baker's yeast alpha-glucosidase using p-nitrophenyl-alpha-D-glucopyranoside substrate assessed as reduction in p-nitrophenolate formation

Ratio Ki (Saccharomyces bayanus [12])	Compound	EC50 [1] [µM]	inhibition (INH) [2]	inhibition (INH) [3] [%]	Ratio IC50 [4]	inhibition [5]	Ki [6] [µM]	Ki [7] [µM]	inhibition [8]	GI50 (A549) [µM]	GI50 [9] [µM]	GI50 (SW1573) [µM]	GI50 (HeLa) [µM]	GI50 (T47D) [µM]	GI50 (WiDr) [µM]	Activity [10]	inhibition (Saccharomyces bayanus [11])
–	Oc1ccc(/C=N/NC(=S)Nc2ccccc2)cc1O	9.27	79.3%	72	< 3	68%	708	134	Active	1.6	35	24	7	25	27	–	–
–	O=Cc1cc(O)c(O)cc1O	5.97	80.3%	56.1	–	inactive	–	–	–	> 100	> 100	> 100	> 100	> 100	> 100	–	–
8	Oc1cc(O)c(/C=N/NC(=S)Nc2ccccc2)cc1O	13.9	Not Active	56.8	–	100%	9.6	–	–	1.2	29	30	19	10	30	0.067	Active
–	OCCc1ccc(O)c(O)c1 [HYDROXYTYROSOL]	13.8	–	–	–	–	–	–	–	–	–	–	–	–	–	–	–
–	Oc1ccc(/C=N/NC(=[Se])Nc2ccccc2)cc1	27.8	72.5%	31	–	62%	336	–	–	1.4	13	19	3.7	7.2	16	0.087	Active
–	NNC(=[Se])Nc1cccc2ccccc12	6.65	56.9%	21.9	< 3	14%	–	–	–	–	–	–	–	–	–	0.064	–
–	Oc1cc(/C=N/NC(=[Se])Nc2cccc3ccccc23)cc(O)c1O	8.87	38.1%	24.3	–	98%	154	70.3	Active	1.7	2.4	2.9	2.3	2.7	3.6	0.067	–
–	Oc1ccc(/C=N/NC(=[Se])Nc2ccccc2)cc1O	8.77	69%	66.5	< 3	81%	201	–	–	2.6	3.8	5.8	3.3	3.7	3.2	0.097	Active
–	Oc1cc(O)c(/C=N/NC(=[Se])Nc2cccc3ccccc23)cc1O	10.7	4.5%	43	< 3	95%	33	76.8	Active	1.7	4	5	3	3.5	5.2	–	–
